Source: ChEMBL document CHEMBL1250433, “Synthesis of 5-arylidene-2-amino-4-azolones and evaluation of their anticancer activity” (2010)

How the values were obtained:
Type in all cases: functional
MCF7 = test: Cytotoxicity against human MCF7 cells; conditions: for TGI: read-out: pTGI (converted)
How it was run: (§1)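 Tested in the US National Cancer Institute 60 human tumour cell line screen. Dose-response parameters were calculated per cell line: GI50 (molar concentration giving 50% net growth inhibition), TGI (molar concentration giving total growth inhibition) and LC50 (molar concentration giving 50% net cell kill).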

MDA-MB-435 = test: Cytotoxicity against human MDA-MB-435 cells; conditions: for TGI: read-out: pTGI (converted); how it was run: as §1
NCI/ADR-RES = test: Cytotoxicity against human NCI/ADR-RES cells; how it was run: as §1
T47D = test: Cytotoxicity against human T47D cells; how it was run: as §1
SF-268 = test: Cytotoxicity against human SF268 cells; how it was run: as §1
SF-295 = test: Cytotoxicity against human SF295 cells; how it was run: as §1
SNB-75 = test: Cytotoxicity against human SNB75 cells; how it was run: as §1
COLO 205 = test: Cytotoxicity against human COLO205 cells; how it was run: as §1
HCC 2998 = test: Cytotoxicity against human HCC2998 cells; how it was run: as §1
HCT-116 = test: Cytotoxicity against human HCT116 cells; how it was run: as §1
KM12 = test: Cytotoxicity against human KM12 cells; how it was run: as §1
SW-620 = test: Cytotoxicity against human SW620 cells; conditions: for TGI: read-out: pTGI (converted); how it was run: as §1
SR = test: Cytotoxicity against human SR cells; conditions: for TGI: read-out: pTGI (converted); how it was run: as §1
M14 = test: Cytotoxicity against human M14 cells; how it was run: as §1
HOP-62 = test: Cytotoxicity against human HOP62 cells; how it was run: as §1
NCI-H23 = test: Cytotoxicity against human NCI-H23 cells; conditions: for TGI: read-out: pTGI (converted); how it was run: as §1
NCI-H460 = test: Cytotoxicity against human NCI-H460 cells; conditions: for TGI: read-out: pTGI (converted); how it was run: as §1
OVCAR-3 = test: Cytotoxicity against human OVCAR-3 cells; conditions: for TGI: read-out: pTGI (converted); how it was run: as §1
OVCAR-4 = test: Cytotoxicity against human OVCAR4 cells; how it was run: as §1
[1] = Cytotoxicity against human 786-O cells; how it was run: as §1
CAKI-1 = test: Cytotoxicity against human Caki1 cells; conditions: for TGI: read-out: pTGI (converted); how it was run: as §1
UO-31 = test: Cytotoxicity against human UO31 cells; conditions: for TGI: read-out: pTGI (converted); how it was run: as §1
CCRF-CEM = test: Cytotoxicity against human CCRF-CEM cells; conditions: for TGI: read-out: pTGI (converted); how it was run: as §1
HL-60(TB) = test: Cytotoxicity against human HL-60(TB) cells; conditions: for TGI: read-out: pTGI (converted)
How it was run: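 Tested in the National Cancer Institute 60 human tumour cell line in vitro screen, which includes leukaemia lines. From the dose–response data, GI50 is the molar concentration giving 50% inhibition of net cell growth, TGI is total growth inhibition, and LC50 is 50% net cell kill. Values are expressed as Log GI50.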

MOLT-4 = test: Cytotoxicity against human MOLT4 cells; how it was run: as §1
PC-3 = test: Cytotoxicity against human PC3 cells; conditions: for TGI: read-out: pTGI (converted); how it was run: as §1
SK-MEL-5 = test: Cytotoxicity against human SK-MEL-5 cells; how it was run: as §1
U-251 = test: Cytotoxicity against human U251 cells; how it was run: as §1
HCT-15 = test: Cytotoxicity against human HCT15 cells; how it was run: as §1
K562 = test: Cytotoxicity against human K562 cells; how it was run: as §1
RPMI-8226 = test: Cytotoxicity against human RPMI8226 cells; how it was run: as §1
RXF 393 = test: Cytotoxicity against human RXF393 cells; how it was run: as §1

O=C1N=C(Nc2ccc(O)cc2)S/C1=C\c1ccc(F)cc1
GI50 (MCF7): 35.5 nM | TGI (MCF7): 115 nM | GI50 (MDA-MB-435): 31.6 nM | TGI (MDA-MB-435): 145 nM | GI50 (NCI/ADR-RES): 631 nM | TGI (NCI/ADR-RES; read-out: pTGI (converted)): 3160 nM | GI50 (T47D): 661 nM | TGI (T47D; read-out: pTGI): > 100000 nM | GI50 (SF-268): 490 nM | TGI (SF-268; read-out: pTGI (converted)): 4370 nM | GI50 (SF-295): 380 nM | TGI (SF-295; read-out: pTGI (converted)): 1910 nM | GI50 (SNB-75): 407 nM | TGI (SNB-75; read-out: pTGI): > 100000 nM | GI50 (COLO 205): 631 nM | TGI (COLO 205; read-out: pTGI): > 100000 nM | GI50 (HCC 2998): 562 nM | TGI (HCC 2998; read-out: pTGI (converted)): 2140 nM | GI50 (HCT-116): 219 nM | TGI (HCT-116; read-out: pTGI (converted)): 4370 nM | GI50 (KM12): 132 nM | TGI (KM12; read-out: pTGI (converted)): 741 nM | GI50 (SW-620): 525 nM | TGI (SW-620): > 100000 nM | GI50 (SR): 537 nM | TGI (SR): > 100000 nM | GI50 (M14): 617 nM | TGI (M14; read-out: pTGI (converted)): 11500 nM | GI50 (HOP-62): 427 nM | TGI (HOP-62; read-out: pTGI (converted)): 13200 nM | GI50 (NCI-H23): 372 nM | TGI (NCI-H23): 2090 nM | GI50 (NCI-H460): 263 nM | TGI (NCI-H460): 955 nM | GI50 (OVCAR-3): 324 nM | TGI (OVCAR-3): 562 nM | GI50 (OVCAR-4): 832 nM | TGI (OVCAR-4; read-out: pTGI): > 100000 nM | GI50 ([1]; 786-0): 309 nM | TGI ([1]; 786-0, read-out: pTGI (converted)): 10000 nM | GI50 (CAKI-1): 479 nM | TGI (CAKI-1): 2450 nM | GI50 (UO-31): 955 nM | TGI (UO-31): > 100000 nM

COc1cc(/C=C2\SC(Nc3ccc(O)cc3)=NC2=O)ccc1OCc1ccc(F)cc1
GI50 (CCRF-CEM): 200 nM | TGI (CCRF-CEM): 1150 nM | GI50 (HL-60(TB)): 603 nM | TGI (HL-60(TB)): 10200 nM | GI50 (UO-31): 891 nM | TGI (UO-31): 28800 nM

O=C1N=C(Nc2ccccc2Cl)N/C1=C\c1ccc(Cl)cc1Cl
GI50 (HL-60(TB)): 123 nM | TGI (HL-60(TB)): 1820 nM

O=C1N=C(Nc2cccc(Cl)c2)N/C1=C\c1cccc(F)c1
GI50 (MOLT-4): 1050 nM

O=C1N=C(Nc2cccc(O)c2)S/C1=C\c1ccc(Cl)cc1
GI50 (OVCAR-3): 490 nM | TGI (OVCAR-3): 2750 nM

O=C1N=C(Nc2ccc(Cl)cc2)N/C1=C\c1ccc(Cl)cc1
GI50 (PC-3): 380 nM | TGI (PC-3): 4370 nM

CN(C1=NC(=O)/C(=C/C(Cl)=C\c2ccc([N+](=O)[O-])cc2)S1)c1ccc(O)cc1
GI50 (SK-MEL-5): < 10 nM | TGI (SK-MEL-5; read-out: pTGI): < 10 nM

COc1ccc(CNC2=NC(=O)/C(=C/c3ccccc3Cl)N2)cc1
GI50 (PC-3): 91.2 nM | TGI (PC-3): 27500 nM

O=C1N=C(Nc2ccc(O)cc2)S/C1=C\c1ccc(Cl)cc1
GI50 (MCF7): 50.1 nM | TGI (MCF7): 219 nM | GI50 (MDA-MB-435): 398 nM | TGI (MDA-MB-435): 1660 nM | GI50 (U-251): 490 nM | GI50 (HCT-15): 427 nM | TGI (HCT-15; read-out: pTGI): > 100000 nM | GI50 (CCRF-CEM): 851 nM | TGI (CCRF-CEM): 10200 nM | GI50 (HL-60(TB)): 437 nM | TGI (HL-60(TB)): 10200 nM | GI50 (K562): 257 nM | GI50 (MOLT-4): 603 nM | TGI (MOLT-4; read-out: pTGI (converted)): 17000 nM | GI50 (RPMI-8226): 407 nM | TGI (RPMI-8226; read-out: pTGI): > 100000 nM | GI50 (SR): 145 nM | TGI (SR): 525 nM | GI50 (NCI-H23): 562 nM | TGI (NCI-H23): 3240 nM | GI50 (NCI-H460): 977 nM | TGI (NCI-H460): 87100 nM | GI50 (OVCAR-3): 162 nM | TGI (OVCAR-3): 490 nM | GI50 (CAKI-1): 501 nM | TGI (CAKI-1): 6460 nM | GI50 (RXF 393): 117 nM | TGI (RXF 393; read-out: pTGI (converted)): 3980 nM

COc1ccc(/C=C2\SC(Nc3ccc(O)cc3)=NC2=O)cc1OC
GI50 (MDA-MB-435): 407 nM | TGI (MDA-MB-435): 2040 nM | GI50 (K562): 398 nM | TGI (K562; read-out: pTGI (converted)): 6760 nM

O=C1N=C(NCc2ccc(Cl)cc2)N/C1=C\c1c(Cl)cccc1Cl
GI50 (CCRF-CEM): 1070 nM | TGI (CCRF-CEM): 29500 nM

O=C1N=C(Nc2cccc(O)c2)S/C1=C\C(Cl)=C/c1ccc([N+](=O)[O-])cc1
GI50 (SW-620): 832 nM | TGI (SW-620): 2630 nM | GI50 (OVCAR-3): 372 nM | TGI (OVCAR-3): 955 nM

CN(C1=NC(=O)/C(=C/c2cccc(Cl)c2Cl)S1)c1ccc(O)cc1
GI50 (SR): 437 nM | TGI (SR): 2630 nM
